pIC50: −log10 of the molar value. The source made the active and inactive calls. The calls are words filed in the database; no cut-off is given here.
Key:
[1] = biological target: T1, DNA topoisomerase 1 (Homo sapiens) (UniProt P11387); assay: Inhibition of human recombinant Top1-mediated DNA cleavage by polyacrylamide gel electrophoresis relative to camptothecin; set-up: concentration or dose not given beside the values
T1 sequence (whole entry): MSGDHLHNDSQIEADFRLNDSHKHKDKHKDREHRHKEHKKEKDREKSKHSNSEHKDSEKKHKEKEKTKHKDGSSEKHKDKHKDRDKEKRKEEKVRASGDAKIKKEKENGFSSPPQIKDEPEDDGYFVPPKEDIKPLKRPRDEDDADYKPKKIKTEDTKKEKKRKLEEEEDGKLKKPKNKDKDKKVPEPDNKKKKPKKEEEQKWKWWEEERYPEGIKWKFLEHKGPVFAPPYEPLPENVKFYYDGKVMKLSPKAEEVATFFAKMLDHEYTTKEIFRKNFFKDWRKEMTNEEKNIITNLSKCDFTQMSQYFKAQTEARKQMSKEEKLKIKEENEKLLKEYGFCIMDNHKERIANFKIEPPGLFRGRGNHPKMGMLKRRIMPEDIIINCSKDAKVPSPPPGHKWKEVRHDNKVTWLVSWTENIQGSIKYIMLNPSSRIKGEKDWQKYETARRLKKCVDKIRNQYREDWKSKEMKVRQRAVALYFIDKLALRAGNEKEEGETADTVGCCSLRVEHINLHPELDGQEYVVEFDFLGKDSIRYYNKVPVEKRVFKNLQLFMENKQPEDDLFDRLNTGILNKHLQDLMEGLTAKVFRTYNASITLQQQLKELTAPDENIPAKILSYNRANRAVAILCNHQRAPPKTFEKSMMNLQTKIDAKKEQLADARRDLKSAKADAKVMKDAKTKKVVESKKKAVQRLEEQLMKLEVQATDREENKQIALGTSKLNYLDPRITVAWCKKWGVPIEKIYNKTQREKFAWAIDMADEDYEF
How it was run: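 Baculovirus-purified human recombinant Top1 was incubated for 20 min at 25 °C, with compounds at various concentrations, with about 2 nM of a 117-bp oligonucleotide 3′-end-labeled with [α-³²P]dGTP. Reactions were stopped with 0.5% SDS and run on 20% denaturing PAGE. Cleavage bands were phosphorimaged and graded semiquantitatively against 1 μM camptothecin.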

[2] = biological target: T2, Tyrosyl-DNA phosphodiesterase 1 (Homo sapiens, UniProt Q9NUW8); assay: Inhibition of human recombinant Tdp1 using 5'-[32P]-labeled single-stranded DNA oligonucleotide containing 3'-phosphotyrosine as substrate assessed as prevention of generation of oligonucleotide with free 3'-phosphate after 15 mins by PAGE analysis
[3] = biological target: T2, Tyrosyl-DNA phosphodiesterase 1; assay: Inhibition of human Tdp1 in Tdp1-deficient chicken DT40 whole cell extract using 5'-[32P]-labeled single-stranded DNA oligonucleotide containing 3'-phosphotyrosine as substrate after 15 mins by PAGE analysis

T2 sequence (Q9NUW8 whole entry): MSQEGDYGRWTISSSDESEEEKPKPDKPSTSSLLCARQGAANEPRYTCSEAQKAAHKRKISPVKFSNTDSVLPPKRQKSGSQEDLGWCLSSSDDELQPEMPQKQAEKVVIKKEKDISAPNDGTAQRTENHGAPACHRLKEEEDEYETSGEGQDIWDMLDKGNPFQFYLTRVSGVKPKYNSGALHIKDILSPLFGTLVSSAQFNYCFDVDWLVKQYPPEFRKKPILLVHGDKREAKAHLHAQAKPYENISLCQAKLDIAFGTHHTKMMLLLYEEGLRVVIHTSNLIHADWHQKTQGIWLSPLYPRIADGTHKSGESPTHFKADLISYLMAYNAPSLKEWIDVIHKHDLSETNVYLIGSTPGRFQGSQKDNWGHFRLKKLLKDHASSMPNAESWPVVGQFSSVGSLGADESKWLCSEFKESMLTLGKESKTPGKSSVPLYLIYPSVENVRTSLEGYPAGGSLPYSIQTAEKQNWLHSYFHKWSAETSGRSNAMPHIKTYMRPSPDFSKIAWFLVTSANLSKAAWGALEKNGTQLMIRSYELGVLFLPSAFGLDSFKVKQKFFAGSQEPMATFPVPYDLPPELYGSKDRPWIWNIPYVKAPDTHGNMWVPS

Row | inhibition [1] | pIC50 [2] | pIC50 [3] | inhibition ([1]; concentration not given here) [%] | inhibition [2] | SMILES
1 | inactive | < 3.95 |  |  |  | O=C1c2ccccc2-c2c1c1ccccc1c(=O)n2CCNS(=O)(=O)c1ccccc1
2 | inactive | < 3.95 |  |  |  | Cc1ccc(S(=O)(=O)NCCCn2c3c(c4ccccc4c2=O)C(=O)c2ccccc2-3)cc1
3 |  | < 3.95 |  |  |  | O=C1c2ccccc2-c2c1c1ccccc1c(=O)n2CCO
4 | inactive | < 3.95 |  |  |  | O=C1c2ccccc2-c2c1c1ccccc1c(=O)n2CCCCCCCCCCNS(=O)(=O)c1ccc(Br)cc1
5 | inactive | < 3.95 |  |  |  | O=C1c2ccccc2-c2c1c1ccccc1c(=O)n2CCCNS(=O)(=O)c1ccccc1
6 | inactive | < 3.95 |  |  |  | O=C1c2ccccc2-c2c1c1ccccc1c(=O)n2CCCCCCCCCCCNS(=O)(=O)c1ccccc1
7 | inactive | < 3.95 |  |  |  | Cc1ccc(S(=O)(=O)NCCCCn2c3c(c4ccccc4c2=O)C(=O)c2ccccc2-3)cc1
8 |  | < 3.95 |  |  |  | O=C1c2ccccc2-c2c1c1ccccc1c(=O)n2CCCCCCCCCCn1c2c(c3ccccc3c1=O)C(=O)c1ccccc1-2
9 |  | < 3.95 |  |  |  | O=C1c2ccccc2-c2c1c1ccccc1c(=O)n2CCCCCCCCCCCn1c2c(c3ccccc3c1=O)C(=O)c1ccccc1-2
10 |  | 4.33 | 4.32 | 0 | Dose-dependent effect | NCCCCCCCCCn1c2c(c3ccccc3c1=O)C(=O)c1ccccc1-2
11 | inactive | < 3.95 |  |  |  | O=C1c2ccccc2-c2c1c1ccccc1c(=O)n2CCCCCCCCCCCNS(=O)(=O)c1ccc(Br)cc1
12 | inactive | < 3.95 |  |  |  | O=C1c2ccccc2-c2c1c1ccccc1c(=O)n2CCCCCCCCCNS(=O)(=O)c1ccccc1
13 |  | < 3.95 |  |  |  | Cc1ccc(S(=O)(=O)OCCCCCCn2c3c(c4ccccc4c2=O)C(=O)c2ccccc2-3)cc1
14 | inactive | < 3.95 |  |  |  | O=C1c2ccccc2-c2c1c1ccccc1c(=O)n2CCCCCCCCNS(=O)(=O)c1ccccc1
15 | inactive | < 3.95 |  |  |  | O=C1c2ccccc2-c2c1c1ccccc1c(=O)n2CCCCCCCCCCCCNS(=O)(=O)c1ccc(Br)cc1
16 | inactive | < 3.95 |  |  |  | CS(=O)(=O)NCCCCCCn1c2c(c3ccccc3c1=O)C(=O)c1ccccc1-2
17 | inactive | < 3.95 |  |  |  | Cc1ccc(S(=O)(=O)NCCCCCCCn2c3c(c4ccccc4c2=O)C(=O)c2ccccc2-3)cc1
18 | inactive | < 3.95 |  |  |  | CS(=O)(=O)NCCCCCCCCCn1c2c(c3ccccc3c1=O)C(=O)c1ccccc1-2
19 | inactive | < 3.95 |  |  |  | O=C1c2ccccc2-c2c1c1ccccc1c(=O)n2CCCCCCNS(=O)(=O)c1ccc(Br)cc1
20 | inactive | < 3.95 |  |  |  | Cc1ccc(S(=O)(=O)NCCCCCCn2c3c(c4ccccc4c2=O)C(=O)c2ccccc2-3)cc1

Row | inhibition [1] | pIC50 [2] | pIC50 [3] | inhibition ([1]; concentration not given here) [%] | inhibition [2] | SMILES
21 | inactive | < 3.95 |  |  |  | O=C1c2ccccc2-c2c1c1ccccc1c(=O)n2CCCNS(=O)(=O)c1ccc(Br)cc1
22 | inactive | < 3.95 |  |  |  | Cc1ccc(S(=O)(=O)NCCCCCn2c3c(c4ccccc4c2=O)C(=O)c2ccccc2-3)cc1
23 |  | 4.54 | 4.51 | 0 |  | NCCCCCCCn1c2c(c3ccccc3c1=O)C(=O)c1ccccc1-2
24 | inactive | < 3.95 |  |  |  | CS(=O)(=O)NCCCn1c2c(c3ccccc3c1=O)C(=O)c1ccccc1-2
25 | inactive | < 3.95 |  |  |  | O=C1c2ccccc2-c2c1c1ccccc1c(=O)n2CCCCCNS(=O)(=O)c1ccc(Br)cc1
26 |  | < 3.95 |  |  |  | O=C1c2ccccc2-c2c1c1ccccc1c(=O)n2CCCO
27 | inactive | < 3.95 |  |  |  | O=C1c2ccccc2-c2c1c1ccccc1c(=O)n2CCCCNS(=O)(=O)c1ccccc1
28 | inactive | < 3.95 |  |  |  | O=C1c2ccccc2-c2c1c1ccccc1c(=O)n2CCCCCCCNS(=O)(=O)c1ccc(Br)cc1
29 | inactive | < 3.95 |  |  |  | CS(=O)(=O)NCCCCn1c2c(c3ccccc3c1=O)C(=O)c1ccccc1-2
30 |  | < 3.95 |  |  |  | Cc1ccc(S(=O)(=O)OCCCCCCCn2c3c(c4ccccc4c2=O)C(=O)c2ccccc2-3)cc1
31 | inactive | < 3.95 |  |  |  | O=C1c2ccccc2-c2c1c1ccccc1c(=O)n2CCCCCCCNS(=O)(=O)c1ccccc1
32 |  |  | 4.63 | 75 |  | NCCCCn1c2c(c3ccccc3c1=O)C(=O)c1ccccc1-2
33 | inactive | < 3.95 |  |  |  | Cc1ccc(S(=O)(=O)NCCCCCCCCCCn2c3c(c4ccccc4c2=O)C(=O)c2ccccc2-3)cc1
34 | inactive | < 3.95 |  |  |  | CS(=O)(=O)NCCCCCCCCCCCCn1c2c(c3ccccc3c1=O)C(=O)c1ccccc1-2
35 | inactive | < 3.95 |  |  |  | Cc1ccc(S(=O)(=O)NCCn2c3c(c4ccccc4c2=O)C(=O)c2ccccc2-3)cc1
36 | inactive | < 3.95 |  |  |  | Cc1ccc(S(=O)(=O)NCCCCCCCCCCCn2c3c(c4ccccc4c2=O)C(=O)c2ccccc2-3)cc1
37 | inactive | < 3.95 |  |  |  | Cc1ccc(S(=O)(=O)NCCCCCCCCn2c3c(c4ccccc4c2=O)C(=O)c2ccccc2-3)cc1
38 |  | < 3.95 |  |  |  | Cc1ccc(S(=O)(=O)OCCCn2c3c(c4ccccc4c2=O)C(=O)c2ccccc2-3)cc1
39 |  | < 3.95 |  |  |  | O=C1c2ccccc2-c2c1c1ccccc1c(=O)n2CCCCCO
40 | inactive | < 3.95 |  |  |  | O=C1c2ccccc2-c2c1c1ccccc1c(=O)n2CCCCCCCCCCCCNS(=O)(=O)c1ccccc1

Row | inhibition [1] | pIC50 [2] | pIC50 [3] | inhibition ([1]; concentration not given here) [%] | inhibition [2] | SMILES
41 | inactive | < 3.95 |  |  |  | Cc1ccc(S(=O)(=O)NCCCCCCCCCn2c3c(c4ccccc4c2=O)C(=O)c2ccccc2-3)cc1
42 | inactive | < 3.95 |  |  |  | O=C1c2ccccc2-c2c1c1ccccc1c(=O)n2CCCCCNS(=O)(=O)c1ccccc1
43 |  | < 3.95 |  |  |  | O=C1c2ccccc2-c2c1c1ccccc1c(=O)n2CCCCO
44 | inactive | < 3.95 |  |  |  | CS(=O)(=O)NCCn1c2c(c3ccccc3c1=O)C(=O)c1ccccc1-2
45 | inactive | < 3.95 |  |  |  | O=C1c2ccccc2-c2c1c1ccccc1c(=O)n2CCCCCCNS(=O)(=O)c1ccccc1
46 | inactive | < 3.95 |  |  |  | O=C1c2ccccc2-c2c1c1ccccc1c(=O)n2CCCCCCCCNS(=O)(=O)c1ccc(Br)cc1
47 | inactive | < 3.95 |  |  |  | O=C1c2ccccc2-c2c1c1ccccc1c(=O)n2CCCCCCCCCNS(=O)(=O)c1ccc(Br)cc1
48 | inactive | < 3.95 |  |  |  | CS(=O)(=O)NCCCCCCCCCCn1c2c(c3ccccc3c1=O)C(=O)c1ccccc1-2
49 |  | < 3.95 |  |  |  | O=C1c2ccccc2-c2c1c1ccccc1c(=O)n2CCCCCCCCCCCCn1c2c(c3ccccc3c1=O)C(=O)c1ccccc1-2
50 |  | < 3.95 |  |  |  | Cc1ccc(S(=O)(=O)OCCCCn2c3c(c4ccccc4c2=O)C(=O)c2ccccc2-3)cc1
51 | inactive | < 3.95 |  |  |  | CS(=O)(=O)NCCCCCCCCCCCn1c2c(c3ccccc3c1=O)C(=O)c1ccccc1-2
52 | inactive | < 3.95 |  |  |  | CS(=O)(=O)NCCCCCCCn1c2c(c3ccccc3c1=O)C(=O)c1ccccc1-2
53 | inactive | < 3.95 |  |  |  | O=C1c2ccccc2-c2c1c1ccccc1c(=O)n2CCCCCCCCCCNS(=O)(=O)c1ccccc1
54 |  | < 3.95 |  |  |  | Cc1ccc(S(=O)(=O)OCCCCCn2c3c(c4ccccc4c2=O)C(=O)c2ccccc2-3)cc1
55 | inactive | < 3.95 |  |  |  | CS(=O)(=O)NCCCCCn1c2c(c3ccccc3c1=O)C(=O)c1ccccc1-2
56 | inactive | < 3.95 |  |  |  | O=C1c2ccccc2-c2c1c1ccccc1c(=O)n2CCNS(=O)(=O)c1ccc(Br)cc1
57 | inactive | < 3.95 |  |  |  | Cc1ccc(S(=O)(=O)NCCCCCCCCCCCCn2c3c(c4ccccc4c2=O)C(=O)c2ccccc2-3)cc1
58 | inactive | < 3.95 |  |  |  | CS(=O)(=O)NCCCCCCCCn1c2c(c3ccccc3c1=O)C(=O)c1ccccc1-2
59 | inactive | < 3.95 |  |  |  | O=C1c2ccccc2-c2c1c1ccccc1c(=O)n2CCCCNS(=O)(=O)c1ccc(Br)cc1

Row | SMILES | inhibition [1] | pIC50 [2] | pIC50 [3] | inhibition ([1]; concentration not given here) [%] | inhibition [2]
60 | NCCCCCCCCCCn1c2c(c3ccccc3c1=O)C(=O)c1ccccc1-2 |  | 4.85 | 4.67 | 0 | 
61 | O=C1c2ccccc2-c2c1c1ccccc1c(=O)n2CCCNCCCNCCCn1c2c(c3ccccc3c1=O)C(=O)c1ccccc1-2 |  | 5.82 |  | 100 | 

— ChEMBL document CHEMBL2057156, “Synthesis and biological evaluation of the first dual tyrosyl-DNA phosphodiesterase I (Tdp1)-topoisomerase I (Top1) inhibitors” (J Med Chem, 2012)
